This is a sample that favours compounds with a hit; in the whole collection about 4.3% have one here.
WT yeast gro inh: growth inhibition of WT yeast, mitochondrial fusion screen | AID 1362 | 2.1% of 190,000 active | inhibition, % at 10 µM | mitochondrial fusion phenotypic screen, WT strain; in the data active means inhibition above about 58%; tested in S. cerevisiae
Yeast life ext: extends the lifespan of yeast. S. cerevisiae growth with nicotinamide, OD615; deaD strain in restrictive glucose medium. inhibition of the nicotinamide effect, % at 10 µM. 0.68% of 130,000 active. AID 775;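 active means inhibition above a set limit, placed 3 SD over the median of all compounds, cut at about 26% in these data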;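 further: 0% = nicotinamide-treated wells and 100% = cells grown without nicotinamide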
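Test system – modified budding yeast, DeaD strain · Compound – single dose 10 µM compound, 0.25% DMSO · Times – culture preincubation 4 h, compound exposure 48 h, both 30 °C · Detection – optical density (absorbance) at 615 nm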
RAM inhibit: yeast RAM network inhibition. S. cerevisiae dse1pr::URA3 reporter, 5-FOA growth OD615, 2 d; analog-sensitive cbk1-as2 kinase mutant strain. inhibition, % at 50 µM. 1.8% of 190,000 active;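 active means inhibition above a set limit, 3 SD over mean compound inhibition, cut at about 8.4% in these data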;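 further: 0% = DMSO-only wells with no growth and 100% = 10 µM 1-NA-PP1 full growth; inhibition rescues growth on 5-FOA so higher OD means more RAM inhibition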
BB579 growth dn: reduces growth of yeast BB579 in restrictive medium; S. cerevisiae BB579 growth, OD615, 48 h; inhibition, % at 10 µM; 0.51% of 140,000 active; AID 804;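 active means inhibition above a set limit, 3 SD over the mean compound inhibition, cut at about 44% in these data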
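Material: Saccharomyces cerevisiae DeaD strain BB579, replicative lifespan model yeast; buffer or medium: CSMM-D restrictive synthetic medium containing dextrose (glucose); compound: 10 µM single dose, DMSO 0.25%; timing: 48 h compound exposure at 30 °C after 4 h preincubation; signal: turbidity as optical density at 615 nm; benchmarks: positive control amphotericin B 10 µg/mL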
* marks the source's active call; other numbers are inactive results; nt = no result given.

SMILES | WT yeast gro inh | Yeast life ext | RAM inhibit | BB579 growth dn
O=S(=O)(NCc1ccccc1)c1ccc(S(=O)(=O)N(Cc2cccs2)CC2CCCO2)cc1 (centres undefined) | -14 | 2 | 8.9* | -23
CC(/C=C1\N=C(SCc2ccccc2)SC1=O)=C\c1ccccc1 | -9 | 1 | 9.9* | -17
O=C(/C=C/c1ccccc1[N+](=O)[O-])N1CCN(c2ccccc2F)CC1 | 0 | nt | 8.5* | nt
O=C(Nc1nnc(-c2cccs2)o1)c1cc(-c2ccccc2)nc2ccccc12 | 71* | 16 | 3 | -16
CC(=O)c1cccc(NC(=O)c2ccc3c(Cl)c4c(nc3c2)CCCC4)c1 | 18 | -1 | 4 | -35
CCCCCCn1c(N)c(C#N)c2ccc([N+](=O)[O-])cc2c1=O | -8 | nt | 3 | nt
CN(c1ccc(C(=O)NCC2CCCO2)cc1)S(=O)(=O)c1ccccc1 (centres undefined) | 9 | -9 | 2 | -36
O=S(=O)(c1ccccc1)c1ncc(C(F)(F)F)cc1O | -13 | nt | 2 | nt
COc1ccc(NC(=O)c2cccc(S(=O)(=O)N3CCc4ccccc43)c2)cn1 | 28 | nt | 8 | nt
C=CCNc1nc(N)c(C(=C(C#N)C#N)c2ccc(Br)cc2)s1 | -6 | -3 | 1 | -17
Fc1ccc(Nc2nc(-c3ccncc3)cs2)cc1 | 4 | nt | 1 | nt
O=C(NCCC1=CCCCC1)C(=O)NCC(c1ccco1)N1CCN(c2ccc(F)cc2)CC1 (centres undefined) | 6 | 1 | 8 | -10
Cc1ncc([N+](=O)[O-])n1Cc1ccc(F)cc1 | 7 | nt | 1 | nt
COC(=O)c1cc(S(=O)(=O)n2nc(C)c(Br)c2C)c(Cl)cc1Cl | nt | -3 | 1 | 11
CCc1cccc(CC)c1NC(=O)C1SC(=Nc2ccccc2C)C(c2nc3ccccc3s2)=C1N (centres undefined) | 36 | -1 | 8.8* | -75
O=C(N/N=C/C1CC2CCC1C2)c1ccc2c(c1)OCO2 (centres undefined) | -20 | 11 | 1 | -16
Cc1[nH]n(C(N)=S)c(=O)c1N=Nc1cc(-c2ccc(Br)cc2)[nH]n1 | 25 | nt | 6 | nt
Cc1cc(NC(=O)COC(=O)c2ccco2)no1 | -1 | nt | 1 | nt
O=c1c2c3c(sc2n2cnnc2n1CCc1ccccc1)CCCC3 | -4 | -11 | 8.9* | -56
CC1(C(=O)OCC(=O)Nc2ccc3ccccc3c2)CC1(Cl)Cl (centres undefined) | 66* | nt | 5 | nt
S=c1[nH]nc(-c2ccco2)n1/N=C/c1ccc(Cl)cc1 | 42 | -5 | 2 | 0
COc1cc(/C=N/N=C(N)N)ccc1OCc1ccc(Cl)cc1 | -13 | nt | -1 | nt
COc1ccc(C2CC(C)(c3ccc(OC)cc3OC)Nc3ccccc3N2)c(OC)c1 (centres undefined) | 72* | nt | -2 | nt
O=C(Cn1[nH]c(=O)c2ccccc2c1=O)Nc1ccc(-c2nnc3n2CCCCC3)cc1 | 2 | -12 | 1 | -14
S=c1[nH]c(-c2ccccc2)cn1/N=C/c1ccccc1Br | 68* | nt | 6 | nt
SMILES | WT yeast gro inh | Yeast life ext | RAM inhibit | BB579 growth dn
Cc1cc(O)c(/C=N/OCc2ccc(Cl)cc2Cl)c(=O)o1 | -3 | nt | 1 | nt
Cc1cc([N+](=O)[O-])ccc1NCc1ccccc1 | 10 | -11 | 1 | -46
OC(CNCc1ccccc1)Cn1ccc2ccccc21 (centres undefined) | 11 | 3 | 1 | -17
O=C(NC1CC1)c1ccc2c(Cl)c3c(nc2c1)CCCC3 | 7 | nt | 2 | nt
Cc1ccccc1OCCCCc1c(C)n[nH]c1C | 76* | -14 | -1 | 4
COc1ccc2c(c1)c1nnc(SC)nc1n2C | 47 | -12 | 0 | 90*
Fc1ccc(Sc2ccccc2CNC2=NCCN2)cc1 | 79* | 10 | 1 | -18
COc1cc(SC)ccc1C(=O)NCC1CCCO1 (centres undefined) | 86* | -16 | 1 | -3
O=C1C(Oc2ccccc2)C(c2cccs2)N1Cc1ccc2c(c1)OCO2 (centres undefined) | -23 | -26 | 2 | -53
CNc1ccccc1C(=O)OCC(=O)c1ccccc1 | -2 | -8 | 1 | -22
Cc1ccc(N/C(SCc2ccccc2C)=C(/C#N)C(=O)NCc2ccco2)cc1C | 17 | -1 | 3 | -20
CCC1(c2ccccc2)NC(=S)N(c2ccc(C)cc2)N1 (centres undefined) | 62* | nt | 0 | nt
Cc1ccc(C(=O)NCCSc2ccc(Cl)cc2)cc1S(=O)(=O)Nc1ccccc1 | 8 | -5 | 10* | -37
O=C(Nc1cc(C(F)(F)F)cc(C(F)(F)F)c1)c1ccc(Cn2cc(C(F)(F)F)ccc2=O)cc1 | 22 | -2 | 3 | -21
O=C(CC(Nc1ccc(Cl)cc1)C(=O)O)c1ccccc1 (centres undefined) | -10 | nt | 2 | -52
C=C(C)C1Cc2nc(N)nc(C)c2C1 (centres undefined) | 17 | -6 | 0 | -25
C=C(C)C1Cc2c(C)nn(-c3nc(C)cc(C)n3)c2C1 (centres undefined) | 64* | -9 | 0 | -5
CC(=O)COc1cc(C)cc2oc(=O)c(C)c(C)c12 | 66* | -20 | 2 | -12
COC(=O)C(Cc1ccc(OC(=O)c2ccccc2Cl)cc1)N1Cc2ccccc2C1=O (centres undefined) | 10 | -11 | 7 | -54
CC(C(=O)Nc1ccccc1Sc1ccccc1)N(c1ccccc1)S(C)(=O)=O (centres undefined) | 22 | 26 | 8.4* | -27
CCOc1ccccc1N1CCN(C(=S)NC(=O)C23CC4CC(CC(C4)C2)C3)CC1 | 59* | 1 | 0 | 0
O=C(Cc1cccs1)NCCSc1c(-c2ccc(Cl)cc2)[nH]c2ccccc12 | 42 | 8 | 8.9* | -24
CCN(CC)S(=O)(=O)c1ccc(C(=O)OCCN2C(=O)c3cccc4c(N5CCOCC5)ccc(c34)C2=O)cc1 | 5 | 8 | 10* | -66
O=C(CN(c1ccc(Cl)cc1)S(=O)(=O)c1ccc(Cl)c([N+](=O)[O-])c1)NCCc1ccccc1 | -1 | nt | 8.4* | nt
CCCCCC(=O)NNC1=NCC(Cc2cccc(Cl)c2)S1 (centres undefined) | 9 | nt | -1 | nt
SMILES | WT yeast gro inh | Yeast life ext | RAM inhibit | BB579 growth dn
O=C(N/N=C/c1ccc(O)cc1)c1csc2c1CCCC2 | 1 | -3 | 2 | -47
COC(=O)NNC(=S)NCc1ccccc1 | -3 | 5 | 2 | -19
CCNc1nc(-c2ccc(OC(F)F)cc2)c(C)s1 | 35 | nt | 0 | nt
Cc1cccc(OCCNC(=O)c2cccc(Oc3ccc(C(F)(F)F)cc3[N+](=O)[O-])c2)c1 | 16 | 2 | 9.0* | -8
COc1cc(/C=N/NC(=O)CCc2ccccc2)ccc1O | 70* | -15 | 3 | -52
CC(C)N(C(=S)Nc1cc(S(=O)(=O)N2CCOCC2)ccc1Cl)c1ccccc1 | -2 | 40* | 0 | -11
Cn1ccs/c1=N\C(=O)Nc1cccc(Cl)c1 | 10 | nt | 0 | nt
CC(C)(C)NC(=O)NC(=O)COC(=O)CNS(=O)(=O)c1ccc(Br)cc1Cl | 14 | nt | 1 | nt

Compound activity: PubChem, SRMLSC
